Here are results for eight molecules from ChEMBL document CHEMBL3232944 (Bioorg Med Chem Lett, 2014).

The subject of one series is RAW264.7. Put plainly: Cytotoxicity against mouse RAW264.7 cells assessed as cell viability at >10 uM after 24 hrs by MTT assay in presence of LPS. Particulars: raw264.7, 24 h. Format: cell-based. In short, it runs like this:
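RAW 264.7 cells plated at 10⁵ cells/well, exposed to various concentrations of compound in the presence of LPS for 24 h. Viability read by colorimetric MTT assay. At least three independent experiments.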
On the technique in general: Tetrazolium dyes change colour on reduction, which living cells bring about.

Series [1] addresses T1, Prostaglandin G/H synthase 1 (Ovis aries, UniProt P05979).
T1 sequence (P05979 whole entry): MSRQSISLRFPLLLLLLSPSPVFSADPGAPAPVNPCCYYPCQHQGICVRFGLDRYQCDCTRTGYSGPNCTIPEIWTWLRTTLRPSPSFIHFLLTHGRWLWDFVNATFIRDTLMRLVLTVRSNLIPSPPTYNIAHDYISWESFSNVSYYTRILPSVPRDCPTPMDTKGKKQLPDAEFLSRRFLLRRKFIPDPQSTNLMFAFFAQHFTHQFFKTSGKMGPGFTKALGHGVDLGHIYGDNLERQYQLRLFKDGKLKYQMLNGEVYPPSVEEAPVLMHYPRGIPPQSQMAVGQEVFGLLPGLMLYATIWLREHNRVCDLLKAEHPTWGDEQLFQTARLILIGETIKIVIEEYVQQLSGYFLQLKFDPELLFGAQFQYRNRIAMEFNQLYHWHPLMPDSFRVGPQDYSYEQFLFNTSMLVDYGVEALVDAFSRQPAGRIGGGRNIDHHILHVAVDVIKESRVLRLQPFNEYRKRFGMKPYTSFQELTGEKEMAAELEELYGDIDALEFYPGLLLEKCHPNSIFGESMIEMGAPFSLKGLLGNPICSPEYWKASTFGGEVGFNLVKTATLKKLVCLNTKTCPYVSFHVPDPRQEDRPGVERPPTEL
The series is described as follows: Inhibition of ovine COX-1 assessed as decrease in PGH2 production using arachidonic acid as substrate treated with enzyme for 10 mins prior to substrate challenge for 2 mins by enzyme immunoassay. In a few lines:
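Ovine COX-1 was mixed with test compound at various concentrations plus heme and held 10 min at 37 °C. Arachidonic acid was then added and the reaction ran another 2 min at 37 °C. PGH₂ was reduced with SnCl₂, and the resulting PGF₂α was quantified by EIA using a broadly specific prostaglandin antibody. Boiled (3 min) enzyme served as background and compound-free samples as control. IC50 taken from at least three experiments.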

pIC50: −log10 of the molar value.

One may read the pIC50 as the IC50 on a negative log10 scale, so that one unit is a factor of ten. As to `COc1ccc(C2=C(c3ccc(S(N)(=O)=O)cc3)C(=O)N(C)C2=O)cc1`, the Activity entry in the series on RAW264.7 is “Non-toxic”. Also, the pIC50 in series [1] was below 6.00.

On to `Cc1ccc(C2=C(c3ccc(S(N)(=O)=O)cc3)C(=O)N(C)C2=O)cc1`, for which the Activity result with RAW264.7 is “Non-toxic”. Further, the pIC50 in series [1] was below 6.00.

As to `CN1C(=O)C(c2ccc(Cl)cc2)=C(c2ccc(S(N)(=O)=O)cc2)C1=O`, in the series on RAW264.7, the Activity entry is “Non-toxic”. For the same molecule, the negative logarithm of the IC50 (pIC50) in series [1] was below 6.00.

Take `Cc1ccc(C2=C(c3ccc(S(N)(=O)=O)cc3)C(=O)NC2=O)cc1`: the Activity result with RAW264.7 is given as “Non-toxic”. Also, the negative-log IC50 (pIC50) in series [1] is below 4.00.

In the case of `COc1ccc(C2=C(c3ccc(S(N)(=O)=O)cc3)C(=O)NC2=O)cc1`, in the series with RAW264.7, the Activity entry was “Non-toxic”. Besides, the negative logarithm of the IC50 (pIC50) in series [1] was below 4.00.

With `NS(=O)(=O)c1ccc(C2=C(c3ccccc3)C(=O)NC2=O)cc1`, the Activity result in the series on RAW264.7 is listed as “Non-toxic”. Further, the negative logarithm of the IC50 (pIC50) in series [1] is 3.90.

Take `CN1C(=O)C(c2ccccc2)=C(c2ccc(S(N)(=O)=O)cc2)C1=O`: the Activity entry in the series on RAW264.7 is “Non-toxic”. The pIC50 in series [1] is below 6.00.

Turning to `NS(=O)(=O)c1ccc(C2=C(c3ccc(Cl)cc3)C(=O)NC2=O)cc1`, the Activity entry in the series on RAW264.7 is “Non-toxic”. Besides, in series [1], the pIC50 was below 4.00.
